Data on six molecules can be found in ChEMBL document CHEMBL1127028, “Thromboxane receptor antagonism combined with thromboxane synthase inhibition. 5. Synthesis and evaluation of enantiomers of 8-[[(4-chlorophenyl)sulfonyl]amino]-4-(3-pyridinylalkyl)octanoic acid” (J Med Chem, 1993).

SMILES strings stand for the structures.

For assay [1], the species on record is Homo sapiens. Kind of assay: Inhibition of U 46619-induced Aggregation of human Washed platelets. The assay is classed as functional. The gist of the method:
(§1)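 Human platelets (washed, or platelet-rich plasma) were aggregated with U 46619, a TxA2/PGH2 mimetic. The test agent was titrated against this challenge and reported as an IC50.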

The subject of assay [2] is Cavia porcellus. Kind of assay: Ex vivo Inhibition of U 46619-induced aggregation of guinea pig platelets at the dose of 3 mg/Kg po per hour expressed as concentration ratio (EC50 of drug/EC50 of control). The assay is classed as functional. Summed up: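 Oral dosing of guinea pigs at 3 mg/kg, blood drawn 1 h later, then ex vivo U 46619-induced platelet aggregation measured. Concentration ratio is EC50 of U 46619 for the treated group over EC50 for vehicle controls (n = 22). 4–6 animals per group; values are mean ± SEM.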

A further assay deals with T1, Thromboxane-A synthase (Homo sapiens, UniProt P24557).
T1 sequence (P24557 whole entry): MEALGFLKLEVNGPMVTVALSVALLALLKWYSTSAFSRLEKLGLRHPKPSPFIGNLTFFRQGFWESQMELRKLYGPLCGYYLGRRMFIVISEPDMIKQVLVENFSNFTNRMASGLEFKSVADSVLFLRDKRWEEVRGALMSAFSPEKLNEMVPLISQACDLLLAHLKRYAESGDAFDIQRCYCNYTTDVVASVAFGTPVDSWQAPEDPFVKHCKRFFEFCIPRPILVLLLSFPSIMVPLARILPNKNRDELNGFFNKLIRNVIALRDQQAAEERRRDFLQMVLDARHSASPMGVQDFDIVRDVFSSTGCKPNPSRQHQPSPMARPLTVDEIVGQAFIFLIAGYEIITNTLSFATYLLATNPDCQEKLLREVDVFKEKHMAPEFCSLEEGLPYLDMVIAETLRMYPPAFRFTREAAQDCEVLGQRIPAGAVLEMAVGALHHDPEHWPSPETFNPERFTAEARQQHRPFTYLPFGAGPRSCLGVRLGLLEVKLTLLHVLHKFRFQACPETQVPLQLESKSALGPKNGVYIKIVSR
Description: In vitro inhibition of thromboxane synthetase in microsomal platelet preparation.

The species entered for assay [3] is Homo sapiens. Kind of assay: Inhibition of U 46619-induced Aggregation of Human Platelet-rich Plasma. The assay is classed as functional. The gist of the method:
as §1

The subject of assay [4] is Cavia porcellus. Kind of assay: Ex vivo Inhibition of U 46619-induced aggregation of guinea pig platelets at the dose of 10 mg/Kg po per hour expressed as concentration ratio (EC50 of drug/EC50 of control). It counts as functional. Summed up:
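Guinea pigs dosed orally at 10 mg/kg; blood sampled 1 h post-dose and platelet aggregation induced ex vivo with U 46619. Result given as concentration ratio, EC50 of U 46619 in drug-treated animals divided by EC50 in vehicle controls (vehicle n = 22). Groups of 4–6 animals; mean ± SEM.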

The species named for assay [5] is Homo sapiens. Kind of assay: Inhibition of U 46619-induced Aggregation of Human Washed Platelets. The assay is classed as functional. Summed up: as §1

`O=C(O)CC[C@H](CCCCNS(=O)(=O)c1ccc(Cl)cc1)CCOc1cccnc1`: the concentration for half-maximal inhibition (IC50) – broadly, the point on the concentration scale where inhibition reaches its midpoint – in the assay listed under Homo sapiens [1] stood at 10 nM; on Thromboxane-A synthase, 3.5 nM; in the assay filed under Homo sapiens [3] it was 0.32 nM. In addition, the Concentration ratio in the assay with Cavia porcellus [2] was 90.
`O=C(O)CC[C@H](CCCCNS(=O)(=O)c1ccc(Cl)cc1)CCCc1cccnc1`: in the assay on Cavia porcellus [4], the Concentration ratio came to 43. Besides, the IC50 in the assay filed under Homo sapiens [5] came to 11 nM; on Thromboxane-A synthase, 5 nM; in the assay listed under Homo sapiens [3], 0.38 nM.
As to `O=C(O)CC[C@@H](CCCCNS(=O)(=O)c1ccc(Cl)cc1)CCCc1cccnc1`, the IC50 was determined as 26 nM in the assay filed under Homo sapiens [1], 4.5 nM against Thromboxane-A synthase and 0.55 nM in the assay listed under Homo sapiens [3]. Besides, the Concentration ratio in the assay with Cavia porcellus [4] is listed as 54.
For the molecule `O=C(O)CC[C@@H](CCCCNS(=O)(=O)c1ccc(Cl)cc1)CCOc1cccnc1`, the IC50 in the assay listed under Homo sapiens [1] was 9 nM; at Thromboxane-A synthase, 13 nM; in the assay listed under Homo sapiens [3], 0.53 nM. Further, the Concentration ratio in the assay with Cavia porcellus [2] is listed as 66.
In the case of `O=C(O)CCC(CCCCNS(=O)(=O)c1ccc(Cl)cc1)CCOc1cccnc1` (stereo unspecified), in the assay on Cavia porcellus [2], the Concentration ratio was more than 100. For the same molecule, the figures for the IC50 at Thromboxane-A synthase and in the assay listed under Homo sapiens [3] were 2.6 nM and 0.28 nM, respectively.
In the case of `O=C(O)CCC(CCCCNS(=O)(=O)c1ccc(Cl)cc1)CCCc1cccnc1` (stereo unspecified), the Concentration ratio in the assay with Cavia porcellus [4] came out at 27. This molecule came in with an IC50 in the assay listed under Homo sapiens [3] of 0.39 nM.
